Keap1 Nrf2 FP: Keap1-Nrf2 (human) interaction inhibition. actives 0.15% (n = 340,000). Keap1 Kelch-Nrf2 peptide fluorescence polarization, 1536-well. inhibition, % at 9.4 µM. Q14145. AID 504523; in the data active = inhibition above about 12%;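 note: human Keap1 Kelch domain with fluorescein labeled Nrf2 9mer peptide probe; 0% = neutral control wells and 100% = peptide positive control; higher means more block of Keap1 binding to Nrf2 peptide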
Target sequence (Q14145 whole entry, looked up, the tested form may be a part): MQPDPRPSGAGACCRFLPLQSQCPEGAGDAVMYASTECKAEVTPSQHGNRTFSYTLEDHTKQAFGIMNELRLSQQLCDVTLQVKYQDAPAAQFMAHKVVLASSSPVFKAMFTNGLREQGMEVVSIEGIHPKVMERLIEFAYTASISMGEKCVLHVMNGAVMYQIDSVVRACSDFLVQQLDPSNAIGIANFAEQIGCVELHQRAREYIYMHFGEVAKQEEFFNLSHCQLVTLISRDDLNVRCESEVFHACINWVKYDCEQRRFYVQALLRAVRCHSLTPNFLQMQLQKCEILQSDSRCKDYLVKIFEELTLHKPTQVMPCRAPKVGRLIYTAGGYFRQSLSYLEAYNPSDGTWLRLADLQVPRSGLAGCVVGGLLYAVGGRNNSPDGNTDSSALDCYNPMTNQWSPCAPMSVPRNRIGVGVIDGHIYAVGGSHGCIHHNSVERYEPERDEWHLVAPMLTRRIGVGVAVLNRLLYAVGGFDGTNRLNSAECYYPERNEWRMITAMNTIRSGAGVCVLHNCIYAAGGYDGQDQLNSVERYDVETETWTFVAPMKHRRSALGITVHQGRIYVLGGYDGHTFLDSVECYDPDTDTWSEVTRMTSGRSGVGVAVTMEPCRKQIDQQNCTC
cardiac RTF act: increases calcium sensitivity of human cardiac regulated thin filaments; IANBD-labeled TnC RTF fluorescence at EC20 calcium; 0% EC20 calcium, 100% full calcium; activation, % at 7.2 µM; actives 0.24% (n = 340,000); AID 493008;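 active = activation above the mean over all tested compounds plus 3 SD, cut at about 30% in these data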;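 note: rise in fluorescence read as greater calcium sensitivity of cardiac thin filaments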
CAL PDZ FP-1: blocks peptide binding to human CAL PDZ domain; AID 504414; actives 0.02% (n = 330,000); Q9HD26; inhibition, % at 20 µM; purified CAL PDZ, TMR-peptide fluorescence polarization, 1 h;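 active = highest replicate inhibition of at least 40%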;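 note: plate controls were DMSO neutral control wells for no effect and unlabeled competitor peptide control wells for full effect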
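Material – purified CerCALP PDZ construct · Detection – FP readout, S and P plane fluorescence · Measure – percent inhibition from loss of millipolarization · Controls – unlabelled peptide for full inhibition, DMSO wells as neutral · Probe or stimulus – TMR-labelled reporter peptide T*-PRC34 bound in PDZ groove · Times – 1 h at RT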
RTF Ca sens inh: cardiac RTF calcium desensitization. P19429+P45379. IANBD-labeled cardiac RTF, Ca2+ fluorescence. inhibition, % at 7.15 µM. actives 0.12% (n = 340,000). AID 493244;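 active = inhibition above the mean inhibition of all tested compounds plus 3 SD, cut at about 17% in these data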;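 note: assay run at fixed EC70 calcium of 1.6 mM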
C-LANA FP: inhibitors of KSHV LANA C-terminal domain DNA binding | actives 0.078% (n = 340,000) | MBP-C-LANA/FAM-LBS DNA binding, fluorescence polarization | inhibition, % at 9 µM;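 active = highest replicate inhibition at or above 60% at 9 µM, even if other replicates fall short; inactive = all replicates below 60% inhibition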;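 note: 0% = neutral control wells and 100% = 4 µM acridine orange control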
CAL PDZ FP-2: blocks peptide binding to the human CAL PDZ domain. inhibition, % at 24.9 µM. actives 0.92% (n = 300,000). purified CAL PDZ, TMR-peptide fluorescence polarization, 1 h. AID 602252. Q9HD26;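 active = mean inhibition of at least 30% with at least half of replicates also reaching 30%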;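 note: 0% = DMSO neutral control and 100% = excess unlabeled competitor peptide PRC23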
Active calls of the source: *; . = no result shown; + = active, no number. Only some compounds are listed: those with a hit (about 1.3% of all), similar ones and a draw of the others.

SMILES | Keap1 Nrf2 FP | cardiac RTF act | CAL PDZ FP-1 | RTF Ca sens inh | C-LANA FP | CAL PDZ FP-2
COc1cc(OC)c(OC)cc1NC(=O)CC1COc2ccccc2O1 (centres undefined) | 0.8 | 1.2 | -1.3 | -1.4 | -0.8 | -6.3
O=C1C(Cl)=C(NCc2ccco2)C(=O)c2ccccc21 | -1.3 | -2.6 | 1.6 | -2.5 | 4.5 | 1.5
Cn1ccnc1C(O)c1ccccc1 (centres undefined) | -0.5 | -4.2 | -0.3 | -0.1 | 0.5 | 6.2
O=C1COc2ccccc2CN1 | 2.3 | 2.8 | -0.7 | -5.5 | -0.3 | +
COCCNS(=O)(=O)c1cc(-c2nn(C)c(=O)c3ccccc23)ccc1C | 0.5 | 0.1 | -3.4 | -4.2 | 2.0 | 1.7
CC1(C)C(C(=O)OCC(Cl)(Cl)Cl)N2C(=O)C(NC(=O)Cc3ccccc3)C2S1=O (centres undefined) | 2.8 | -4.3 | -0.4 | 0.2 | -1.0 | -4.6
CCN(CC)c1ccc2cc(C(N)=O)c(=O)oc2c1 | -16.6 | 14.7 | 0.0 | -10.8 | 2.8 | -2.3
CCOC(=O)c1c(N)c(C#N)c2n1CCCCC2 | -3.7 | -3.0 | . | -0.3 | -0.7 | 37.4*
CCOc1ccc(NC(=O)/C(C#N)=C\c2ccc(N3CCCC3)c(C)c2)cc1 | -3.6 | 72.0* | -0.7 | -52.4 | 1.8 | -1.7
O=C(N[C@@H](Cc1c[nH]c2ccccc12)C(=O)O)C1CCN(S(=O)(=O)c2cccs2)CC1 | 5.2 | 9.1 | . | -2.9 | 0.2 | 70.6*
Cc1nc(Cl)sc1C(=O)Nc1cccc(Cl)c1 | -0.8 | -1.1 | . | -3.7 | -0.1 | -12.4
O=C(/C(N=Nc1cccc(C(F)(F)F)c1)=C(/O)c1cccs1)C(F)(F)F | 6.6 | 1.8 | 1.1 | -3.1 | 3.3 | 68.3*
CC(=O)Nc1ccc(S(=O)(=O)N2CCC(NC(=O)C(Cc3cccc(F)c3)NC(C)=O)CC2)cc1 (centres undefined) | -5.5 | -1.2 | -1.4 | -16.8 | 1.9 | -1.1
CN(C)c1ccsc1C(=O)NNS(=O)(=O)c1ccc(Cl)cc1 | -6.5 | -1.0 | -0.9 | 0.6 | -0.7 | .
CCOC(=O)c1cc2nc(OCC)nc(OCC)c2[nH]1 | -0.3 | -3.5 | 0.1 | -5.9 | -3.0 | 40.6*
O=C1NCCCC1C(=O)N/N=C/c1cc([N+](=O)[O-])ccc1O (centres undefined) | 1.0 | -2.1 | 1.5 | -1.3 | -4.9 | 8.7
COc1ccc(NC(=S)Nc2ccc(S(N)(=O)=O)cc2)c(OC)c1 | -0.3 | 2.2 | -1.1 | -9.6 | -1.3 | 36.7*
CC1O[C@@H](O[C@H](C)CC[C@@H](C)O)C(O)C[C@H]1O (some centres undefined) | 6.7 | 7.2 | -0.2 | -15.5 | 1.4 | -5.4
COc1ccc(CNC(=O)CSc2ncn[nH]2)cc1OC | 7.4 | 1.4 | -1.6 | -4.4 | -1.8 | -1.3
O=C(NC1(O)C(=O)c2ccccc2C1=O)c1ccccc1 | -12.3 | 1.7 | -0.5 | 0.6 | 3.0 | -1.7
CCCCNS(=O)(=O)c1cc(-c2nn(C)c(=O)c3ccccc23)ccc1C | -0.3 | -7.6 | -1.2 | -3.6 | 0.8 | 56.2*
COc1ccccc1C(=O)Oc1ccccc1C(=O)Nc1ccccc1 | 2.1 | -1.2 | -0.6 | -7.4 | 1.5 | 73.6*
COc1ccc(NC(=O)/C(C#N)=C\c2ccc(N3CCOCC3)o2)cc1 | -293.8 | 135.0* | -1.2 | -161.3 | -44.8 | -3.4
Cc1ccc(/C=C2\Oc3c(ccc(O)c3CN3CCN(CCO)CC3)C2=O)cc1 | -13.0 | 32.0* | -2.6 | -38.4 | 17.0 | -4.5
CC1=C(c2ccccc2)CCC1=O | -5.0 | -5.2 | 1.4 | -4.6 | -0.6 | -2.3
SMILES | Keap1 Nrf2 FP | cardiac RTF act | CAL PDZ FP-1 | RTF Ca sens inh | C-LANA FP | CAL PDZ FP-2
COc1ccc(C(=O)Nc2ccc(S(=O)(=O)Nc3nccc(C)n3)cc2)cc1OC | -1.0 | 1.4 | -0.5 | -20.5 | -0.7 | 50.3*
OCCNc1ncnc2c1c(-c1ccccc1)c(-c1ccccc1)n2Cc1ccco1 | 2.9 | -4.5 | -1.8 | -2.3 | -0.7 | 65.8*
Nc1nnc(SCC(=O)Nc2cc(S(=O)(=O)N3CCOCC3)ccc2N2CCCC2)s1 | 0.4 | 3.3 | -2.5 | -4.3 | 0.4 | 67.5*
C=CCC(=O)N1CCCC(CO)(Cc2ccc(F)cc2F)C1 (centres undefined) | -3.7 | 6.7 | -0.5 | -3.8 | 0.0 | 4.2
COc1cccc(Nc2nnc(Cc3cccnc3)c3ccccc23)c1 | -1.6 | 0.4 | -2.5 | -4.2 | 0.4 | -3.3
CN(C(=O)COC(=O)c1ccc(Br)c(S(=O)(=O)N2CCOCC2)c1)C1CCCCC1 | -3.4 | 6.8 | 12.0 | -0.5 | -3.0 | +
Cc1ccc2c(c1)c(N=Nc1ccc([N+](=O)[O-])cc1)c(O)n2C | -3.5 | -0.7 | 0.0 | -5.0 | 4.9 | -2.0
COc1ccc(C(=O)c2ccccc2CN2C(=O)c3ccccc3C2=O)cc1 | 2.7 | -1.4 | -1.5 | -2.9 | 1.1 | -6.9
CCOC(=O)CSc1nnc(-c2ccc(S(=O)(=O)N3CCOCC3)cc2)n1-c1ccccc1 | -5.6 | 7.4 | -3.3 | 6.3 | 2.2 | -0.4
COc1ccccc1Oc1coc2cc(OC(=O)N3CCOCC3)ccc2c1=O | 3.1 | -7.3 | 101.9* | -1.6 | 0.8 | -2.3
CCCCNC(=O)C1c2ccccc2Oc2ccccc21 | 4.2 | 1.3 | -3.0 | -3.0 | 1.8 | -1.4
Cc1ccnc(N2C(=O)C3C4CC(C(Br)C4Br)C3C2=O)c1 (centres undefined) | 2.3 | 3.7 | -2.1 | -4.3 | -1.5 | -2.1
CCN(CC)c1ccc2cc(NC(=O)CCC(=O)O)c(=O)oc2c1 | 8.2 | 70.0* | -1.0 | -65.0 | 32.6 | -4.1
COc1ccc(-c2[nH]ncc2CNC(C)c2ccccc2Cl)cc1F (centres undefined) | 0.4 | -4.1 | -1.0 | 4.0 | -0.4 | 5.3
N#C/C(=C/c1ccc(N2CCOCC2)o1)c1nc2ccccc2[nH]1 | -116.2 | 244.0* | 0.8 | -194.9 | -26.0 | -5.7
COc1cccc(Nc2ncnc3sc(C)cc23)c1 | 5.4 | 5.0 | -2.8 | -1.3 | -0.2 | -0.5
COCCn1cnc2c(c1=O)c1nc3ccccc3nc1n2/N=C/c1cccc(OC)c1 | 3.6 | -0.6 | -2.6 | 6.7 | 0.7 | 34.4*
CCOC(=O)CC(=O)CSc1nc(C)cc(C)c1C#N | -6.4 | -0.8 | -1.9 | 4.5 | 1.2 | 38.9*
CCOC(=O)C1CCCN(C(c2ccccn2)c2c(C)[nH]c3ccccc23)C1 (centres undefined) | -0.6 | 2.4 | -1.7 | -2.3 | 0.1 | 119.3*
COCCCn1c(=O)c2sccc2n2c(CCCC(=O)NCc3cccc(OC)c3)nnc12 | 2.5 | -6.6 | -1.5 | 5.4 | 0.2 | 46.8*
Cc1ccc(C(=O)N2CCC(N3CCC(C(=O)N4CCOCC4)CC3)CC2)cc1C | -1.0 | 2.6 | -0.8 | 2.8 | 1.0 | 73.6*
CC(OC(=O)Cc1c[nH]c2ccccc12)C(=O)N(C)c1ccccc1 (centres undefined) | 0.7 | -2.5 | -0.9 | -8.5 | 0.0 | -0.9

Bioassay records as filed in PubChem.
